Laboratory results published in ChEMBL document CHEMBL1127344, “Tridentate ligands containing the SNS donor atom set as a novel backbone for the development of technetium brain-imaging agents” (J Med Chem, 1994).

Key:
Rattus norvegicus [1] = organism: Rattus norvegicus; experiment: Tested for biodistribution of compound at 60 min in rat heart; assay type: ADME, organism-based; settings: in vivo, 1 h
Rattus norvegicus [2] = organism: Rattus norvegicus; experiment: Tested for biodistribution of compound at 60 min in rat lungs; assay type: ADME, organism-based, Lung; settings: in vivo, 1 h
Rattus norvegicus [3] = organism: Rattus norvegicus; experiment: Tested for biodistribution of compound at 5 min in rat muscle; assay type: ADME, organism-based, Muscle tissue; settings: in vivo
Mus musculus [4] = organism: Mus musculus; experiment: Tested for biodistribution of compound at 60 min in mice blood; assay type: ADME, organism-based; settings: in vivo, 1 h
How it was run: (§1)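 Male Swiss albino mice, at least five per group, received HPLC-purified 99mTc complex by tail vein. The complex was reconstituted in 50% methanol (0.1 mL, 2-3 μCi). Mice were killed by cardiectomy under light ether at 1-60 min pi. Organs were weighed and γ-counted against a 1% injected-dose standard to give % dose/organ. Blood and muscle were taken as 7% and 43% of body weight.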

Mus musculus [5] = organism: Mus musculus; experiment: Tested for biodistribution of compound at 60 min in mice intestine; assay type: ADME, organism-based; settings: in vivo, 1 h; how it was run: as §1
Rattus norvegicus [6] = organism: Rattus norvegicus; experiment: Tested for biodistribution of compound at 10 min in rat liver; assay type: ADME, organism-based; settings: in vivo
How it was run: (§2)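 Wistar rats under ether anesthesia were dosed through the femoral vein with 0.1 mL of 99mTc complex (3-6 μCi) and dissected 5-60 min pi. Tissue radioactivity was γ-counted against a 1% injected-dose standard and expressed as % dose/organ. Blood and muscle were calculated from sample weight assuming 7% and 43% of body weight.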

Rattus norvegicus [7] = organism: Rattus norvegicus; experiment: Tested for biodistribution of compound at 10 min in rat spleen; assay type: ADME, organism-based; settings: in vivo; how it was run: as §2
Mus musculus [8] = organism: Mus musculus; experiment: Tested for biodistribution of compound at 30 min in mice brain; assay type: ADME, organism-based; settings: in vivo, 0.5 h
How it was run: (§3)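 Male Swiss albino mice, at least five per group, received 0.1 mL (2-3 μCi) of HPLC-purified 99mTc complex reconstituted in 50% methanol by tail vein. They were killed by cardiectomy under light ether anesthesia at set times (1-60 min pi). Organs were weighed and γ-counted against a 1% injected-dose standard to give % dose/organ. Blood and muscle were taken as 7% and 43% of body weight.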

Mus musculus [9] = organism: Mus musculus; experiment: Tested for biodistribution of compound at 30 min in mice muscle; assay type: ADME, organism-based, Muscle tissue; settings: in vivo, 0.5 h; how it was run: as §3
Rattus norvegicus [10] = organism: Rattus norvegicus; experiment: Tested for biodistribution of compound at 30 min in rat heart; assay type: ADME, organism-based; settings: in vivo, 0.5 h; how it was run: as §2
Rattus norvegicus [11] = organism: Rattus norvegicus; experiment: Tested for biodistribution of compound at 30 min in rat kidney; assay type: ADME, organism-based; settings: in vivo, 0.5 h; how it was run: as §2
Rattus norvegicus [12] = organism: Rattus norvegicus; experiment: Tested for biodistribution of compound at 30 min in rat stomach; assay type: ADME, organism-based; settings: in vivo, 0.5 h
Mus musculus [13] = organism: Mus musculus; experiment: Tested for biodistribution of compound at 5 min in mice intestine; assay type: ADME, organism-based; settings: in vivo; how it was run: as §1
Mus musculus [14] = organism: Mus musculus; experiment: Tested for biodistribution of compound at 10 min in mice urine; assay type: ADME, organism-based; settings: in vivo; how it was run: as §3
Rattus norvegicus [15] = organism: Rattus norvegicus; experiment: Tested for biodistribution of compound at 10 min in rat blood; assay type: ADME, organism-based; settings: in vivo; how it was run: as §2
Rattus norvegicus [16] = organism: Rattus norvegicus; experiment: Tested for biodistribution of compound at 10 min in rat heart; assay type: ADME, organism-based; settings: in vivo; how it was run: as §2
Rattus norvegicus [17] = organism: Rattus norvegicus; experiment: Tested for biodistribution of compound at 10 min in rat intestine; assay type: ADME, organism-based; settings: in vivo; how it was run: as §2
Mus musculus [18] = organism: Mus musculus; experiment: Tested for biodistribution of compound at 10 min in mice spleen; assay type: ADME, organism-based; settings: in vivo; how it was run: as §3
Mus musculus [19] = organism: Mus musculus; experiment: Tested for biodistribution of compound at 1 min in mice brain; assay type: ADME, organism-based; settings: in vivo; how it was run: as §3
Mus musculus [20] = organism: Mus musculus; experiment: Tested for biodistribution of compound at 1 min in mice intestine; assay type: ADME, organism-based; settings: in vivo; how it was run: as §3
Mus musculus [21] = organism: Mus musculus; experiment: Tested for biodistribution of compound at 1 min in mice kidney; assay type: ADME, organism-based; settings: in vivo; how it was run: as §3
Mus musculus [22] = organism: Mus musculus; experiment: Tested for biodistribution of compound at 1 min in mice liver; assay type: ADME, organism-based; settings: in vivo; how it was run: as §3
Mus musculus [23] = organism: Mus musculus; experiment: Tested for biodistribution of compound at 1 min in mice spleen; assay type: ADME, organism-based; settings: in vivo; how it was run: as §3
Mus musculus [24] = organism: Mus musculus; experiment: Tested for biodistribution of compound at 10 min in mice brain; assay type: ADME, organism-based; settings: in vivo; how it was run: as §3
Mus musculus [25] = organism: Mus musculus; experiment: Tested for biodistribution of compound at 10 min in mice intestine; assay type: ADME, organism-based; settings: in vivo; how it was run: as §3
Mus musculus [26] = organism: Mus musculus; experiment: Tested for biodistribution of compound at 5 min in mice spleen; assay type: ADME, organism-based; settings: in vivo; how it was run: as §1
Rattus norvegicus [27] = organism: Rattus norvegicus; experiment: Tested for biodistribution of compound at 10 min in rat muscle; assay type: ADME, organism-based, Muscle tissue; settings: in vivo; how it was run: as §2
Mus musculus [28] = organism: Mus musculus; experiment: Tested for biodistribution of compound at 1 min in mice stomach; assay type: ADME, organism-based; settings: in vivo; how it was run: as §3

[4-methoxythio)phenolato][N,N-bis(2-mercaptoethyl)-N',N'-diethylethylenediamine] oxotechnetium
Dose/organ (Rattus norvegicus [1]): 0.15%
Dose/organ (Rattus norvegicus [2]): 1.14%
Dose/organ (Rattus norvegicus [3]): 28.6%
Dose/organ (Mus musculus [4]): 1.21%
Dose/organ (Mus musculus [5]): 33.7%
Dose/organ (Rattus norvegicus [6]): 24.09%
Dose/organ (Rattus norvegicus [7]): 0.77%
Dose/organ (Mus musculus [8]): 1.71%
Dose/organ (Mus musculus [9]): 8.18%
Dose/organ (Rattus norvegicus [10]): 0.17%
Dose/organ (Rattus norvegicus [11]): 6.33%
Dose/organ (Rattus norvegicus [12]): 2.19%
Dose/organ (Mus musculus [13]): 8.31%
Dose/organ (Mus musculus [14]): 1.1%
Dose/organ (Rattus norvegicus [15]): 17.72%
Dose/organ (Rattus norvegicus [16]): 0.51%
Dose/organ (Rattus norvegicus [17]): 2.7%
Dose/organ (Mus musculus [18]): 0.36%
Dose/organ (Mus musculus [19]): 3.56%
Dose/organ (Mus musculus [20]): 2.61%
Dose/organ (Mus musculus [21]): 1.7%
Dose/organ (Mus musculus [22]): 1.96%
Dose/organ (Mus musculus [23]): 0.03%
Dose/organ (Mus musculus [24]): 2.47%
Dose/organ (Mus musculus [25]): 9.61%
Dose/organ (Mus musculus [26]): 0.28%
Dose/organ (Rattus norvegicus [27]): 27.89%
Dose/organ (Mus musculus [28]): 0.15%
